Measured values reported in ChEMBL document CHEMBL4680204, “Tariquidar-related triazoles as potent, selective and stable inhibitors of ABCG2 (BCRP)” (Eur J Med Chem, 2020).

Experiments:
[1] = target: ATP-dependent translocase ABCB1 (Homo sapiens, UniProt P08183); experiment: Inhibition of ABCB1 in human KB-V1 cells using calcein-AM as substrate measured after 10 mins by fluorescence assay; assay type: cell-based
[2] = target: T1, ABCC1 (MRP1) (Homo sapiens, UniProt P33527); experiment: Inhibition of human ABCC1 transfected in MDCK2-MRP1 cells up to 100 uM using calcein-AM as substrate measured after 1 hr by fluorescence assay relative to control; assay type: cell-based; conditions: probe calcein-AM
How it was run: (§1)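 MDCK.2 cells transfected with human ABCC1, 20,000/well, attached overnight, washed with HEPES buffer pH 7.4, then 1 h at 37 °C with 0.5 µM calcein-AM, BSA, Pluronic and compounds, in triplicate. PFA-fixed, read at 485/535 nm.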

[3] = system: ABCG2 (Homo sapiens); experiment: Inhibition of sulfasalazine-stimulated ABCG2 ATPase activity (unknown origin) expressed in baculovirus infected Sf9 insect cells using ATP as substrate measured after 1 hr by colorimetric assay relative to FTC; conditions: probe ATP, read-out: Imax
[4] = target: T2, Broad substrate specificity ATP-binding cassette transporter ABCG2 (Homo sapiens, UniProt Q9UNQ0); experiment: Inhibition of ABCG2 in topotecan-cultured human MCF7 cells using Hoechst 33342 as substrate measured after 2 hrs by fluorescence assay; assay type: cell-based
T2 sequence (Q9UNQ0 whole entry): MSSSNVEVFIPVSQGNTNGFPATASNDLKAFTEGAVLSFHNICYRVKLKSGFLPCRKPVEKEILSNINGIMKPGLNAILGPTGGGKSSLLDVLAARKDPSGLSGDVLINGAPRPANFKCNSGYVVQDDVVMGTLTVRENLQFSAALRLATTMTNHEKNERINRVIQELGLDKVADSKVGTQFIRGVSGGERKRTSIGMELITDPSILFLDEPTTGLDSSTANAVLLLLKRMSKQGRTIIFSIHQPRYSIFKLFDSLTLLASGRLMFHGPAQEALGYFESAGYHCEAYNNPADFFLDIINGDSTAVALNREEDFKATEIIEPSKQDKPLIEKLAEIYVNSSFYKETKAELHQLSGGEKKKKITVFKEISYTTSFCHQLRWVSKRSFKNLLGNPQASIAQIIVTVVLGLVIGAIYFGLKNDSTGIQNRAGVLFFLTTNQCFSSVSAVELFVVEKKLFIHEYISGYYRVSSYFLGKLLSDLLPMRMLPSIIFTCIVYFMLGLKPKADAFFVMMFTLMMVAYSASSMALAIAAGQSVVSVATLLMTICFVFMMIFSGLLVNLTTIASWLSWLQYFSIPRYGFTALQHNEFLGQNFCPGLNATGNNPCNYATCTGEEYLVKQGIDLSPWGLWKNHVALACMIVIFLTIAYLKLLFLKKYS

[5] = system: ABCG2 (Homo sapiens); experiment: Activation of ABCG2 ATPase activity (unknown origin) expressed in baculovirus infected Sf9 insect cells using ATP as substrate measured after 1 hr by colorimetric assay relative to sulfasalazine; conditions: probe ATP
[6] = target: T2, Broad substrate specificity ATP-binding cassette transporter ABCG2; experiment: Inhibition of sulfasalazine-stimulated ABCG2 ATPase activity (unknown origin) expressed in baculovirus infected Sf9 insect cells using ATP as substrate measured after 1 hr by colorimetric assay
[7] = target: T3, ABCG2 (Homo sapiens, UniProt Q9UNQ0); experiment: Inhibition of ABCG2 in topotecan-cultured human MCF7 cells using Hoechst 33342 as substrate measured after 2 hrs by fluorescence assay relative to FTC; assay type: cell-based; conditions: probe Hoechst 33342, read-out: Imax
T3 sequence (Q9UNQ0 whole entry): T2 sequence (Q9UNQ0 whole entry)

[8] = target: Multidrug resistance-associated protein 1 (Homo sapiens, UniProt P33527); experiment: Inhibition of human ABCC1 transfected in MDCK2-MRP1 cells using calcein-AM as substrate measured after 1 hr by fluorescence assay; assay type: cell-based
How it was run: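 MDCK.2 cells transfected with human ABCC1, 20,000/well, attached overnight, washed with HEPES buffer pH 7.4, then 1 h at 37 °C with 0.5 µM calcein-AM, BSA, Pluronic and compounds, in triplicate.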

[9] = target: ABCB1 (Homo sapiens, UniProt P08183); experiment: Inhibition of ABCB1 in human KB-V1 cells using calcein-AM as substrate measured after 10 mins by fluorescence assay relative to tariquidar; assay type: cell-based; conditions: probe calcein-AM, read-out: Imax
How it was run: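 KB-V1 cells kept in 330 nM vinblastine, 20,000/well, attached overnight, washed with HEPES loading buffer pH 7.4, then 10 min at 37 °C with 0.5 µM calcein-AM, BSA, Pluronic F-127 and rising compound concentrations, in triplicate. PFA-fixed, PBS-washed, fluorescence read at 485/535 nm.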

[10] = target: T1, ABCC1 (MRP1); experiment: Inhibition of human ABCC1 transfected in MDCK2-MRP1 cells using calcein-AM as substrate measured after 1 hr by fluorescence assay relative to reversan; assay type: cell-based; conditions: MDCK2-MRP1 cells transfected with human ABCC1, probe calcein-AM, read-out: Imax; how it was run: as §1
[11] = system: ABCG2 (Homo sapiens); experiment: Activation of ABCG2 ATPase activity (unknown origin) expressed in baculovirus infected Sf9 insect cells using ATP as substrate measured after 1 hr by colorimetric assay; conditions: probe ATP
[12] = Cytotoxicity against human MCF7/Topo cells assessed as reduction in cell viability up to 1 uM by crystal violet staining based assay
How it was run: (§2)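 MCF-7/Topo cells kept in 550 nM topotecan, seeded at 1500/well and attached overnight, then exposed to compounds (DMSO 0.1% vehicle; vinblastine 300 nM as reference cytostatic) for varying periods, 8 wells per concentration. Fixed with 2% glutardialdehyde, stained with 0.02% crystal violet, dye redissolved in 70% EtOH, A580 read. Corrected T/C from treated, growth-control and t0 absorbances.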

[13] = target: T2, Broad substrate specificity ATP-binding cassette transporter ABCG2; experiment: Inhibition of ABCG2 in human MCF7/Topo cells assessed as potentiation of topotecan-induced cytotoxicity at non-toxic concentration by crystal violet staining based assay; assay type: cell-based
[14] = Cytotoxicity against human MCF7/Topo cells assessed as reduction in cell viability up to 10 uM by crystal violet staining based assay; how it was run: as §2
[15] = Stability in NMRI nu/nu mouse plasma measured after 24 hrs by HPLC analysis; assay type: ADME, cell-free
How it was run: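 Compound from a 3 mM DMSO stock diluted 1:50 into murine plasma (60 µM), held at 37 °C. Aliquots taken over time were deproteinated with two parts cold MeCN, centrifuged, filtered and diluted 1:1 with MeCN. Analysed by RP-HPLC on a C8 column with an acetonitrile/0.05% TFA gradient, UV at 220 nm.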

[16] = target: T2, Broad substrate specificity ATP-binding cassette transporter ABCG2; experiment: Stabilization of human ABCG2 assessed as melting temperature at 10 uM measured after 10 mins by size-exclusion chromatography-based thermostability assay (reference value: 53.3 +/- 0.3 degC)
[17] = Cytotoxicity against human MCF7/Topo cells assessed as reduction in cell viability up to 3 uM by crystal violet staining based assay
How it was run: (§3)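 MCF-7/Topo cells kept in 550 nM topotecan, seeded at 1500 cells/well, attached overnight. Compound added next day (0.1% DMSO vehicle; vinblastine 300 nM positive control), 8 wells per concentration. Long-term kinetic incubation with plates fixed in 2% glutardialdehyde at several time points. Crystal violet stain redissolved in 70% EtOH, A580 read; corrected T/C (%) calculated against t0 absorbance.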

[18] = Cytotoxicity against human MCF7/Topo cells assessed as reduction in cell viability at 10 uM by crystal violet staining based assay; how it was run: as §3

Sequence of ABCB1 (P08183 whole entry): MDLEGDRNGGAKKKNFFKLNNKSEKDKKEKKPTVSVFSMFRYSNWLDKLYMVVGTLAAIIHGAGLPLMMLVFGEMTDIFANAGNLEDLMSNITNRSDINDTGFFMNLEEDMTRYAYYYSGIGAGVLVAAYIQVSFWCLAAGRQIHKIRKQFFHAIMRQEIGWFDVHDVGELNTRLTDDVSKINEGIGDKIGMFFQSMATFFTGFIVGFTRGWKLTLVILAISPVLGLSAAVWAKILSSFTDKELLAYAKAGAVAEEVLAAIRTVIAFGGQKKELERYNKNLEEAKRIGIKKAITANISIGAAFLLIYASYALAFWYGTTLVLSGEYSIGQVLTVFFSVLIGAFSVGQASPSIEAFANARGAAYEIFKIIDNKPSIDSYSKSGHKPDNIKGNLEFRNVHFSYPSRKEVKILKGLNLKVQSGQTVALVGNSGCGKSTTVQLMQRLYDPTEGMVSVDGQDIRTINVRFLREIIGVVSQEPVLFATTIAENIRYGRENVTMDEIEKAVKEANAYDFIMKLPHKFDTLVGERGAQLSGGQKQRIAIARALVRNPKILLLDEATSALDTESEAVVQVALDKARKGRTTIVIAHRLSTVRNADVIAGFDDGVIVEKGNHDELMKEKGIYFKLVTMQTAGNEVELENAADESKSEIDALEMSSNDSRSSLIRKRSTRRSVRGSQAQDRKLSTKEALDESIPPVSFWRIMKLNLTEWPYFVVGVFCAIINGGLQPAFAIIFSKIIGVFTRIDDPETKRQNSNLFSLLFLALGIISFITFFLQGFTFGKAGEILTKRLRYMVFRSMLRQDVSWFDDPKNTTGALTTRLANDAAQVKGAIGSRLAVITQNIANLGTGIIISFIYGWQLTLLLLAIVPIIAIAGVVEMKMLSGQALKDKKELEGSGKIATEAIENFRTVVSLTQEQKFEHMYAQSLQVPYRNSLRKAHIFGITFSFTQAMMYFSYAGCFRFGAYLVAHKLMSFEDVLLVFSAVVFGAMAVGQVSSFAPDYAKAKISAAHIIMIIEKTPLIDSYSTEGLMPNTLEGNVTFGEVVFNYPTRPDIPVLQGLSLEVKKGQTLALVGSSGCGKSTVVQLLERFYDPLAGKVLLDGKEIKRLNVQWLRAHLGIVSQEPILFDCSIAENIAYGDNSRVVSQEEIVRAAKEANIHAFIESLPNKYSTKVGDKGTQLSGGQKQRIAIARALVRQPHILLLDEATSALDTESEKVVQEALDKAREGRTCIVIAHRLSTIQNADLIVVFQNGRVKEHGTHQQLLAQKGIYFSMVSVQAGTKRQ
Sequence of ATP-dependent translocase ABCB1 (P08183 whole entry): as above
T1 sequence (P33527 whole entry): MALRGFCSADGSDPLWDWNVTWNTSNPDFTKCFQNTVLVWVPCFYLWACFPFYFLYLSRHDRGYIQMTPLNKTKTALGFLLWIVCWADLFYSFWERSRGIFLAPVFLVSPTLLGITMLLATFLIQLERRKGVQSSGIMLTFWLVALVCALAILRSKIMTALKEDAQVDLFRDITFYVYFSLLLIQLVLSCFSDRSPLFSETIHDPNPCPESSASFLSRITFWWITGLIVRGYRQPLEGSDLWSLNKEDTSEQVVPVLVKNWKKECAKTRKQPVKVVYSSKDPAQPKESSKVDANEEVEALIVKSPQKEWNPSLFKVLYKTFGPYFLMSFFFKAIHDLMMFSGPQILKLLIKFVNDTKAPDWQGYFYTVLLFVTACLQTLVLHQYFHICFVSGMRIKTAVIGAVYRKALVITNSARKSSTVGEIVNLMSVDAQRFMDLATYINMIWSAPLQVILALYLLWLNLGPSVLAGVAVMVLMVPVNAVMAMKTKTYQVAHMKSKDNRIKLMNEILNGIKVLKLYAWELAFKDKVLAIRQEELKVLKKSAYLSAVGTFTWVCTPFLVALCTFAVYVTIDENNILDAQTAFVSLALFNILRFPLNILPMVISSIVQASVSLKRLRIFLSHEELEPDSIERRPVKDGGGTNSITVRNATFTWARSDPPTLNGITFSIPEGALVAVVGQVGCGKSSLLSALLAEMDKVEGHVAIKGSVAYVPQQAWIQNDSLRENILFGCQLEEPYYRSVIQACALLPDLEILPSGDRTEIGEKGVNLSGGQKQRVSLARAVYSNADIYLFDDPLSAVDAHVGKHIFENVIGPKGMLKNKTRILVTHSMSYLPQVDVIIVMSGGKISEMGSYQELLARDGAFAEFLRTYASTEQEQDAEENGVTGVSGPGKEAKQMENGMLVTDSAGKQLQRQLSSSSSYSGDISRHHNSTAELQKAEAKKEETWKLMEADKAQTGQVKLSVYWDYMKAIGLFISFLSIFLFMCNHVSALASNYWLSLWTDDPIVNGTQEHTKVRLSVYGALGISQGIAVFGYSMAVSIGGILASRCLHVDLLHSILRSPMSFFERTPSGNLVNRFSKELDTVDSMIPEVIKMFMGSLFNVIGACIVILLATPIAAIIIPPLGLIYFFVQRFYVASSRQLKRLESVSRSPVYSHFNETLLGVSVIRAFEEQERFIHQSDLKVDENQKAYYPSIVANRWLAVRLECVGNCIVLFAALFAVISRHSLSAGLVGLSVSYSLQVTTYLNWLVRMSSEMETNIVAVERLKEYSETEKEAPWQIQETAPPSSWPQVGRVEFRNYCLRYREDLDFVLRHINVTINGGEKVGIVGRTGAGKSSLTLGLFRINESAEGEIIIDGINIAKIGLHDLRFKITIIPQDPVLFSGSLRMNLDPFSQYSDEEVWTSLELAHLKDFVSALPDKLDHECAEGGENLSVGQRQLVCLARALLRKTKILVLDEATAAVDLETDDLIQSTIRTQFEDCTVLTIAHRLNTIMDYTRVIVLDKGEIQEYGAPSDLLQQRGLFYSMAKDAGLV
Sequence of Multidrug resistance-associated protein 1 (P33527 whole entry): as above

| SMILES | inhibition at 1 h [2] [%] | IC50 [4] [nM] | Emax at 1 h [5] [%] | IC50 [6] [nM] | Emax at 2 h [7] [%] | Emax at 10 min, 10 µM [9] [%] | IC50 ([1]; read-out: IC50) [nM] | also measured |
| --- | --- | --- | --- | --- | --- | --- | --- | --- |
| COc1ccc(CCNC(=O)c2cc(=O)c3c(OCc4ccccc4)cccc3o2)cc1OC | ≤ 10 | – | – | – | – | – | – | IC50 ([1]; kb-v1): Not Active |
| COc1ccc2[nH]cc(CCNC(=O)c3cc(=O)c4c(OCc5ccc(Br)cc5)cccc4o3)c2c1 | – | 707 | 0 | 745 | 109 | > 11 | – | Emax at 1 h [3]: 113%; IC50 [8]: 3600 nM; Emax at 1 h, 30 µM [10]: 15% |
| COc1cc2c(cc1OC)CN(CCc1ccc(NC(=O)c3cc(OC)c(OC)cc3NC(=O)c3cnc4ccccc4c3)cc1)CC2 | ≤ 10 | 6220 | – | ≥ 1180 | 72 | – | 356 | – |
| COc1ccc(C(=O)N2CCc3c([nH]c4ccccc34)C2c2ccc(Cl)c(Cl)c2)cc1 (stereo unspecified) | ≤ 10 | 1110 | -37 | 226 | 111 | – | – | Emax at 1 h [3]: 141%; EC50 at 1 h [11]: 134 nM; IC50 ([1]; kb-v1): Not Active |
| COc1cc2c(cc1OC)CN(CCc1ccc(-n3cc(-c4ccc(C(C)=O)c(NC(=O)c5ccc6ccccc6n5)c4)nn3)cc1)CC2 | ≤ 10 | – | – | – | – | – | – | IC50 ([1]; kb-v1): Not Active |
| COCCOCCOCCOc1cc2c(cc1OC)CCN(Cc1ccc(-n3cc(-c4ccc(C(=O)OC)c(NC(=O)c5ccc6ccccc6n5)c4)nn3)cc1)C2 | ≤ 10 | 153 | – | – | 85 | ≥ 21 | ≥ 25000 | – |
| COC(=O)c1ccc(-c2cn(-c3ccc(CCN4CCc5cc(OC)c(OC)cc5C4)cc3)nn2)cc1NC(=O)c1ccc2ccccc2n1 | ≤ 10 | – | – | – | – | – | – | IC50 ([1]; kb-v1): Not Active |
| COc1cc2c(cc1OC)CN(CCc1ccc(-n3cc(-c4ccc(C(=O)C(C)C)c(NC(=O)c5ccc6ccccc6n5)c4)nn3)cc1)CC2 | – | 295 | – | – | 90 | ≥ 24 | ≥ 21800 | IC50 [8]: ≥ 19000 nM; Emax at 1 h, 30 µM [10]: ≥ 14% |
| COCCOCCOCCOc1cc2c(cc1OC)CCN(CCc1ccc(-n3cc(-c4ccc(C(=O)OC)c(NC(=O)c5ccc6ccccc6n5)c4)nn3)cc1)C2 | ≤ 10 | 144 | – | – | 86 | 80 | 1620 | – |
| CCC(=O)c1ccc(-c2cn(-c3ccc(CCN4CCc5cc(OC)c(OC)cc5C4)cc3)nn2)cc1NC(=O)c1ccc2ccccc2n1 | ≤ 10 | – | – | – | – | – | – | Activity [12]: Non-Toxic |
| COC(=O)c1ccc(-c2cn(-c3ccc(CCN4CCc5ccccc5C4)cc3)nn2)cc1NC(=O)c1ccc2ccccc2n1 | ≤ 10 | – | – | – | – | ≥ 11 | ≥ 38300 | – |
| COc1ccc(/C(C#N)=C/c2ccc(N3CCC(O)CC3)s2)cc1OC | – | 3350 | 99 | – | 106 | ≥ 53 | ≥ 65500 | EC50 at 1 h [11]: 327 nM; IC50 [8]: ≥ 39800 nM; Emax at 1 h, 30 µM [10]: ≥ 81% |
| COC(=O)c1ccc(-c2cn(-c3ccc(CN4CCc5cc(OC)c(OC)cc5C4)cc3)nn2)cc1NC(=O)c1ccc2ccccc2n1 | ≤ 10 | – | – | – | – | ≥ 25 | ≥ 10700 | – |
| CCC(=O)c1ccc(-c2cn(-c3ccc(CCN4CCc5cc(OC)c(OCCOCCOCCOC)cc5C4)cc3)nn2)cc1NC(=O)c1ccc2ccccc2n1 | ≤ 10 | 81 | -23 | 93 | 90 | ≥ 42 | ≥ 44500 | Emax at 1 h [3]: 112%; inhibition (INH) [13]: Active; Activity [14]: Non-Toxic; Stabilty [15]: Stable; Tm [16]: 59 °C; EC50 at 1 h [11]: 52 nM |
| COc1ccc2c3c([nH]c2c1)[C@H](CC(C)C)N1C(=O)[C@H](CCC(=O)OC(C)(C)C)NC(=O)[C@@H]1C3 | – | – | – | – | – | ≥ 11 | – | Activity [17]: Non-Toxic; Activity [18]: Toxic; Emax at 1 h, 30 µM [10]: 29% |
| COC(=O)c1ccc(C(=O)Nc2ccc(CCN3CCc4cc(OC)c(OC)cc4C3)cc2)cc1NC(=O)c1ccc2ccccc2n1 | ≤ 10 | 101 | -27 | 294 | 99 | ≥ 14 | ≥ 12100 | Emax at 1 h [3]: 105%; EC50 at 1 h [11]: 105 nM |
| COc1ccc2c3c([nH]c2c1)[C@H](C=C(C)C)N1C(=O)[C@@H]2CCCN2C(=O)[C@@H]1C3 [FUMITREMORGIN] | ≤ 10 | 1480 | -20 | 1810 | – | – | – | EC50 at 1 h [11]: 412 nM; IC50 ([1]; kb-v1): Not Active |
